Results: ChEMBL document CHEMBL2202955, “Identification of Potent, Selective, Cell-Active Inhibitors of the Histone Lysine Methyltransferase EZH2” (ACS Med Chem Lett, 2012)
The source made the active and inactive calls. No cut-off for these calls is given here.

Key:
[1] = target: EZH2/SUZ12/EED/RBBP7/RBBP4; experiment: Inhibition of PRC2 complex of FLAG-EZH2, EED, SUZ12, AEBP2 and RbAp48 using histone H3 peptide (21 to 44) as substrate and [3H]SAM after 30 mins; assay type: protein-complex assay; conditions: read-out: Ki(app)
[2] = target: Histone-lysine N-methyltransferase 2A (Homo sapiens, UniProt Q03164); experiment: Inhibition of MLL1 using core histone as substrate preincubated for 10 mins followed by addition of [3H]SAM and incubated for 60 mins
Outline: (§1)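 Panel of methyltransferases tested for selectivity. […] Values are the mean of at least two independent replicates.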

[3] = target: DNA (cytosine-5)-methyltransferase 3B (Mus musculus, UniProt O88509); experiment: Inhibition of mouse DNMT3b1 using lambda DNA as substrate preincubated for 10 mins followed by addition of [3H]SAM and incubated for 60 mins; outline: as §1
[4] = target: Histone-lysine N-methyltransferase SUV39H2 (Homo sapiens, UniProt Q9H5I1); experiment: Inhibition of SUV39H2 using histone H3 as substrate preincubated for 10 mins followed by addition of [3H]SAM and incubated for 60 mins; outline: as §1
[5] = target: Histone-lysine N-methyltransferase, H3 lysine-79 specific (Homo sapiens, UniProt Q8TEK3); experiment: Inhibition of DOT1L using core histone as substrate preincubated for 10 mins followed by addition of [3H]SAM and incubated for 60 mins; outline: as §1
[6] = target: T1, Histone-lysine N-methyltransferase SETMAR (Homo sapiens, UniProt Q53H47); experiment: Inhibition of SETMAR using histone H3 as substrate preincubated for 10 mins followed by addition of [3H]SAM and incubated for 60 mins; outline: as §1
T1 sequence (Q53H47 whole entry): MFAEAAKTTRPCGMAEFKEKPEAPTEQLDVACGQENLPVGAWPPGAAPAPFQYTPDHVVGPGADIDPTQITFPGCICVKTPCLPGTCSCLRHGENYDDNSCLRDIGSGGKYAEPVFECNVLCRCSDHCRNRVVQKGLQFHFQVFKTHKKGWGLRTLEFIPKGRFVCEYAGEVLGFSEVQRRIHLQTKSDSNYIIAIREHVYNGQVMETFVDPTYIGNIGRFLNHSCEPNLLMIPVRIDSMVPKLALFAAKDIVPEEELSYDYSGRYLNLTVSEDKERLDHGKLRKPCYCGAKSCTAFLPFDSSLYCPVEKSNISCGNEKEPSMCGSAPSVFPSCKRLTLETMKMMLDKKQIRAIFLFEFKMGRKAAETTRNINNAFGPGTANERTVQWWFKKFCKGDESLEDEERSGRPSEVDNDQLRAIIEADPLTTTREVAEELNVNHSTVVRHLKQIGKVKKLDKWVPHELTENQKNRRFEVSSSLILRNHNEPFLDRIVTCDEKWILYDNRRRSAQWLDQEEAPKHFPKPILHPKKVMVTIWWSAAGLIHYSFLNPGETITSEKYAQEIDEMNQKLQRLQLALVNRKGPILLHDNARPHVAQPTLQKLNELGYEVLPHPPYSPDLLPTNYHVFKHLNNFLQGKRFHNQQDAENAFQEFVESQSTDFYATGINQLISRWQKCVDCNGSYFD

[7] = target: T2, Histone-arginine methyltransferase CARM1 (Homo sapiens, UniProt Q86X55); experiment: Inhibition of PRMT4 using histone H3 as substrate preincubated for 10 mins followed by addition of [3H]SAM and incubated for 60 mins; outline: as §1
T2 sequence (Q86X55 whole entry): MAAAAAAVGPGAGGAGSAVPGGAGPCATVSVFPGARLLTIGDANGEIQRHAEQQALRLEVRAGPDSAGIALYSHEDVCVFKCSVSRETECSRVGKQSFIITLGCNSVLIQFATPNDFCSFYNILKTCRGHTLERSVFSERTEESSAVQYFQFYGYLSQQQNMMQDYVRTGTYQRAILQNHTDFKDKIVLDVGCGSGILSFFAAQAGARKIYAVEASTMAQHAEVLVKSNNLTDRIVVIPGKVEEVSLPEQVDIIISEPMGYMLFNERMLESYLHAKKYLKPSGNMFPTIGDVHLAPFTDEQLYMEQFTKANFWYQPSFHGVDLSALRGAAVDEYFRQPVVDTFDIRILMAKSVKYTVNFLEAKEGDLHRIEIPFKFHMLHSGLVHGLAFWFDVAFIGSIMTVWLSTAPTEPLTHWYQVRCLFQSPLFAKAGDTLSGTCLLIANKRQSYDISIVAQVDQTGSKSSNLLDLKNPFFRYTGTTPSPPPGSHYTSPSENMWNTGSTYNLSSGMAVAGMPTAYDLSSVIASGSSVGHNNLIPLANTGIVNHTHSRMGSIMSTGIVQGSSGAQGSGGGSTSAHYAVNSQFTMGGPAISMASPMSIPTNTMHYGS

[8] = target: T3, Histone-lysine N-methyltransferase SUV39H1 (Homo sapiens, UniProt O43463); experiment: Inhibition of SUV39H1 using histone H3 as substrate preincubated for 10 mins followed by addition of [3H]SAM and incubated for 60 mins; outline: as §1
T3 sequence (O43463 whole entry): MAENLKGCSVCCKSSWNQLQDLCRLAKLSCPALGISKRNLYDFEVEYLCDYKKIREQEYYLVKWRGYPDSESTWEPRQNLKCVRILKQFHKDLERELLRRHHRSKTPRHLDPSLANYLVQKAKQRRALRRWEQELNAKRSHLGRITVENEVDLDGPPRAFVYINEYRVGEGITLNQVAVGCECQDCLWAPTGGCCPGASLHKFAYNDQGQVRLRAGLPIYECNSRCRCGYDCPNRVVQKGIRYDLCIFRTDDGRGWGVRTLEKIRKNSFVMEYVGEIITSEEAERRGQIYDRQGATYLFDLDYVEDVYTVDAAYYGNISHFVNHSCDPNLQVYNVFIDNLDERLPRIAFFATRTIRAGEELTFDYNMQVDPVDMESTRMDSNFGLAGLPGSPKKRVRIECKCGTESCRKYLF

[9] = target: Histone-lysine N-methyltransferase 2C (Homo sapiens, UniProt Q8NEZ4); experiment: Inhibition of MLL3 using core histone as substrate preincubated for 10 mins followed by addition of [3H]SAM and incubated for 60 mins; outline: as §1
[10] = target: Protein arginine N-methyltransferase 3 (Homo sapiens, UniProt O60678); experiment: Inhibition of PRMT3 using histone H3 as substrate preincubated for 10 mins followed by addition of [3H]SAM and incubated for 60 mins; outline: as §1
[11] = target: Histone-lysine N-methyltransferase 2B (Homo sapiens, UniProt Q9UMN6); experiment: Inhibition of MLL4 using core histone as substrate preincubated for 10 mins followed by addition of [3H]SAM and incubated for 60 mins; outline: as §1
[12] = target: T4, Histone-lysine N-methyltransferase EZH2 (Homo sapiens, UniProt Q15910); experiment: Inhibition of EZH2-mediated proliferation of human PC3 cells after 6 days by chemiluminescence analysis; assay type: cell-based; conditions: PC-3
[13] = target: T4, Histone-lysine N-methyltransferase EZH2; experiment: Inhibition of EZH2-mediated nuclear H3K27 methylation in human HCC1806 cells at >1000 nM after 72 hrs by immunofluorescence analysis; assay type: cell-based
Outline: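 HCC1806 breast cancer cells were exposed to compound for 72 h. Nuclear H3K27me3 was quantified by an immunofluorescence imaging assay and normalized to total H3. […] Values are the mean of at least three independent replicates.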

Sequence of Histone-lysine N-methyltransferase, H3 lysine-79 specific (Q8TEK3 whole entry): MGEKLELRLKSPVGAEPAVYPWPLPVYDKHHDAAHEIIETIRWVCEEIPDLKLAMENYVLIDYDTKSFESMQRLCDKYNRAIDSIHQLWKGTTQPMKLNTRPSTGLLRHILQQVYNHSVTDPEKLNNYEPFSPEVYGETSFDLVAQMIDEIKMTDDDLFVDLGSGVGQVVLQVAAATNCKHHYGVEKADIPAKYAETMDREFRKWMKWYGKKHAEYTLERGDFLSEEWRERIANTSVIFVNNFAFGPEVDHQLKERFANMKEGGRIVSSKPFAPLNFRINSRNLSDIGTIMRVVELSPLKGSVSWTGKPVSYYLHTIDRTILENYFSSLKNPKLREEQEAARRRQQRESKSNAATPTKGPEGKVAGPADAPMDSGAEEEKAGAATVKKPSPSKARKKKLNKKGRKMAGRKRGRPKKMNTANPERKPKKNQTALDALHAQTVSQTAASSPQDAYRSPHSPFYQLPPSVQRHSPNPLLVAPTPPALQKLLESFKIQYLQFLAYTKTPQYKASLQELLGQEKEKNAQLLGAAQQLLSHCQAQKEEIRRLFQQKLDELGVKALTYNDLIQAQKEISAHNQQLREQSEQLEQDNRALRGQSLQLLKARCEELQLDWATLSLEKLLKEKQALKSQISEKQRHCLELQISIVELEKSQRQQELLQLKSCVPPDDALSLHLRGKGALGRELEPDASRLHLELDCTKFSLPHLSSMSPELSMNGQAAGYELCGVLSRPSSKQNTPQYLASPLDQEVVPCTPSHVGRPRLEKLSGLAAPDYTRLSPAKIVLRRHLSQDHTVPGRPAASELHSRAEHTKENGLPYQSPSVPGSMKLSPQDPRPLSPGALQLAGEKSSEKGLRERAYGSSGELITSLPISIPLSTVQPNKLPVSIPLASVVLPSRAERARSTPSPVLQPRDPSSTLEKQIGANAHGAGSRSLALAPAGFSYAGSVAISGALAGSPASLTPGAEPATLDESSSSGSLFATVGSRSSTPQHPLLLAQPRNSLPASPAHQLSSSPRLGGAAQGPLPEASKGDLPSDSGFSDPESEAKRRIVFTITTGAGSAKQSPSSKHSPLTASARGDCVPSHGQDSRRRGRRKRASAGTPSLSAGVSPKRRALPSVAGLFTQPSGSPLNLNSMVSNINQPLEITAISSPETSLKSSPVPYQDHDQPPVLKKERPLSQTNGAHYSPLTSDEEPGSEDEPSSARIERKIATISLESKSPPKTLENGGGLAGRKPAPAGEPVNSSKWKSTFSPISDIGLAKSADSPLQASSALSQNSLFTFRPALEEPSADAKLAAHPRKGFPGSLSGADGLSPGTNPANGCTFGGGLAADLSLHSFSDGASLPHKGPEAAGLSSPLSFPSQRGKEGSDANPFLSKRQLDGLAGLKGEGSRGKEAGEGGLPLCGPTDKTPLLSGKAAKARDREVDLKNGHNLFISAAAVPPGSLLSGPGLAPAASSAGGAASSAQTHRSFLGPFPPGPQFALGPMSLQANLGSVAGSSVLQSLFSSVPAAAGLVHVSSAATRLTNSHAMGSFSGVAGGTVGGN
Sequence of Protein arginine N-methyltransferase 3 (O60678 whole entry): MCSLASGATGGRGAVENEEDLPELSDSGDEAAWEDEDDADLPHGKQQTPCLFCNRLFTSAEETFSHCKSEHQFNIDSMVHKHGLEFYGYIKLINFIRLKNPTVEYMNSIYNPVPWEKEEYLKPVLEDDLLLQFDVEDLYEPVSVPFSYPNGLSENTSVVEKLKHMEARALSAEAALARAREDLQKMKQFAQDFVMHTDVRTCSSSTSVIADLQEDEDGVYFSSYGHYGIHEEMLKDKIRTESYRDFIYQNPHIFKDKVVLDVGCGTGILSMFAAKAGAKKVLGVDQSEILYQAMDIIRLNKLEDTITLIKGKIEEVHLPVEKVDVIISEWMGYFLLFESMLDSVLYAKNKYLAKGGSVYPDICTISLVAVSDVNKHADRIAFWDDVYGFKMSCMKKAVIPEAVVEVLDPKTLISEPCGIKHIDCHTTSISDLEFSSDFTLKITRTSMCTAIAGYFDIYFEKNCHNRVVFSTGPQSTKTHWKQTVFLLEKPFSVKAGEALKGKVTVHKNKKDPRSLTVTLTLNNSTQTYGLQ
Sequence of Histone-lysine N-methyltransferase SUV39H2 (Q9H5I1 whole entry): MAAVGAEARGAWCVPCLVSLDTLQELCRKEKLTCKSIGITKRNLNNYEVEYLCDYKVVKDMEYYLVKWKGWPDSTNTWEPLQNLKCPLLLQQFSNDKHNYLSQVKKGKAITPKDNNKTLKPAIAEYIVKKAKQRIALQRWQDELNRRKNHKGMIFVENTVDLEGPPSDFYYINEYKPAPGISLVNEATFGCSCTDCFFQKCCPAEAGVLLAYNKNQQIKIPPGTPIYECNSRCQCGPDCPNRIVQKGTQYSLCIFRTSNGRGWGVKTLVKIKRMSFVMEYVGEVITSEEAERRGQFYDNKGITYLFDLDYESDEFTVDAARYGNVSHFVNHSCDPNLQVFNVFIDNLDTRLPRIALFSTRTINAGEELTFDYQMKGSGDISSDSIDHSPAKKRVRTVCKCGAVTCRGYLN
T4 sequence (Q15910 whole entry, looked up): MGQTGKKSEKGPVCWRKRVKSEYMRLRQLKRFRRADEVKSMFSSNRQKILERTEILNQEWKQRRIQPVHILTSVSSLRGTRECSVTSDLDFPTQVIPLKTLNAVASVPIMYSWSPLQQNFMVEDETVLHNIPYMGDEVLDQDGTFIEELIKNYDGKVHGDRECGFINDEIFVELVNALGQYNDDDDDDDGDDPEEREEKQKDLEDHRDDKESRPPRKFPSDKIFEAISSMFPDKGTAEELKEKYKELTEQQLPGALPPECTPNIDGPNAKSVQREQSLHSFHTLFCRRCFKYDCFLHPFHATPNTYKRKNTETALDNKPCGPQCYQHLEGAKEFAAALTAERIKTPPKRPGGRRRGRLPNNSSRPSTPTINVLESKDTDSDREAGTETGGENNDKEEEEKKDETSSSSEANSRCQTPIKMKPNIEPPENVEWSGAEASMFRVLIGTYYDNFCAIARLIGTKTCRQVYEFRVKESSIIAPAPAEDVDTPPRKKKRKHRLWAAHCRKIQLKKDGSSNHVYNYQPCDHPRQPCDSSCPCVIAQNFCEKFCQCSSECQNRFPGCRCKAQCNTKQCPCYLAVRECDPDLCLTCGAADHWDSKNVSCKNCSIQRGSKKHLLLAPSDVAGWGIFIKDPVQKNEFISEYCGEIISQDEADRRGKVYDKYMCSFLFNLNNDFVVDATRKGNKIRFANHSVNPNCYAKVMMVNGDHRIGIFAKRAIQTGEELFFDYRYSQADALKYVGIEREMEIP

Row | Ki [1] | IC50 [2] | IC50 [3] | IC50 [4] | IC50 [5] | IC50 [6] | IC50 [7] | IC50 [8] | IC50 [9] | IC50 [10] | IC50 [11] | inhibition [12] | inhibition [13] | Structure (SMILES)
1 | 0.0012 µM | > 100 µM | > 100 µM | 123 µM | > 100 µM | > 100 µM | 128 µM | > 100 µM | > 100 µM | 74 µM | > 100 µM |  |  | CCCc1cc(C)[nH]c(=O)c1CNC(=O)c1cc(-c2ccnc(N3CCN(C)CC3)c2)cc2c1cnn2C(C)C
2 | 0.0079 µM |  | > 100 µM | > 100 µM | > 100 µM | > 100 µM | > 100 µM | > 100 µM |  | > 100 µM |  | Active | > 90% | Cc1cc(C)c(CNC(=O)c2cc(-c3ccc(N4CCN(C)CC4)nc3)cc3c2cnn3C(C)C)c(=O)[nH]1
3 | 0.0006 µM |  | > 100 µM | > 100 µM | > 100 µM | > 100 µM | 116 µM | > 100 µM |  | 54 µM |  |  |  | CCCc1cc(C)[nH]c(=O)c1CNC(=O)c1cc(-c2ccc(N3CCN(C)CC3)nc2)cc2c1cnn2C(C)C
